In ChEMBL document CHEMBL1137990, “Design and synthesis of novel indole beta-diketo acid derivatives as HIV-1 integrase inhibitors” (J Med Chem, 2004):

Key:
[1] = molecular target: Human immunodeficiency virus type 1 integrase (Human immunodeficiency virus 1) (UniProt Q7ZJM1); assay: Selectivity index against HIV-1 integrase
[2] = molecular target: T1, Human immunodeficiency virus type 1 integrase (Human immunodeficiency virus 1, UniProt Q7ZJM1); assay: Inhibitory concentration against HIV-1 integrase mediated 3' processing reaction
T1 sequence (Q7ZJM1 whole entry): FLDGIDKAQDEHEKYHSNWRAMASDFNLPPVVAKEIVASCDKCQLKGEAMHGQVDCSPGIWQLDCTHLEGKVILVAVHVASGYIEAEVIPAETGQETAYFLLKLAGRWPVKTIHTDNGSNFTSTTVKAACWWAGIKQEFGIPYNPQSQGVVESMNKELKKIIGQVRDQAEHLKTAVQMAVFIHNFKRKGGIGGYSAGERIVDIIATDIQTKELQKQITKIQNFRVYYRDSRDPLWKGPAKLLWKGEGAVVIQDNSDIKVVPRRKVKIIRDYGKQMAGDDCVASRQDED
Method in brief: (§1)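 Wild-type IN at 200 nM final, preincubated with inhibitor for 30 min at 30 °C in buffer of 50 mM NaCl, 1 mM HEPES pH 7.5, 50 µM EDTA, 50 µM DTT, 10% glycerol, 7.5 mM MnCl₂, 0.1 mg/mL BSA, 10 mM 2-mercaptoethanol, 10% DMSO, 25 mM MOPS pH 7.2. Then 20 nM 5′-³²P-labeled linear oligonucleotide substrate added, 1 h more; quenched with formamide/EDTA loading dye; products resolved on gel.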

CEM-SS = assay: Cytotoxic concentration against HIV-1 was evaluated in human T-cell line CEM-SS; format: functional
Method in brief: (§2)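 CEM-SS human T cells at 5 × 10³ cells/well infected with HIV-1 RF (MOI 0.3). Serial compound dilutions added at once; cultured 6 days at 37 °C, 5% CO₂. Viability read by XTT (0.2 mg/mL, 4 h) absorbance at 450 nm. AZT and dextran sulfate run as controls. Toxicity measured on the same plate in uninfected CEM-SS cells.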

[3] = test system: Human immunodeficiency virus 1; assay: Effective concentration required for the inhibition of HIV-1 cytopathic effect; format: functional, organism-based; method in brief: as §2
[4] = molecular target: T1, Human immunodeficiency virus type 1 integrase; assay: Inhibitory concentration against HIV-1 integrase mediated strand transfer reaction; method in brief: as §1
[5] = Therapeutic index is the ratio of CC50 to that of EC50; conditions: human; read-out: Therapeutic index
Method in brief: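 CC50/EC50 ratio, both values from the same plate. CEM-SS cells were infected with HIV-1 RF (MOI 0.3) or left uninfected, with serial compound dilutions. Cultures ran 6 days at 37 °C. Viability was read by XTT absorbance at 450 nm.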

Human immunodeficiency virus type 1 integrase (Human immunodeficiency virus 1), sequence (Q7ZJM1 as listed by the source): as the sequence (Q7ZJM1 whole entry) above

## CCn1c(C(=O)CC(=O)C(=O)OC)cc2cc3c(cc21)OCO3
[1]
  Selectivity index: 1.3
[2]
  IC50: 85 µM
CEM-SS
  CC50: 75 µM
[3]
  EC50: > 75 µM
[4]
  IC50: 65 µM

## COC(=O)C(=O)CC(=O)c1cn(C)c2cc3c(cc12)OCO3
[1]
  Selectivity index: > 1.6
[2]
  IC50: > 100 µM
CEM-SS
  CC50: 31 µM
[3]
  EC50: > 31 µM
[4]
  IC50: 60 µM

## O=C(O)C(=O)/C=C(\O)c1cc2cc3c(cc2n1Cc1ccccc1)OCO3
[1]
  Selectivity index: 17
[2]
  IC50: 35 µM
CEM-SS
  CC50: 3.8 µM
[3]
  EC50: > 3.8 µM
[4]
  IC50: 2 µM

## CCn1cc(/C(O)=C/C(=O)C(=O)O)c2cc3c(cc21)OCO3
[1]
  Selectivity index: 15
[5]
  selectivity ratio: > 1.6
[2]
  IC50: 45 µM
CEM-SS
  CC50: > 200 µM
[3]
  EC50: 123 µM
[4]
  IC50: 3 µM

## COC(=O)C(=O)CC(=O)c1cc2cc3c(cc2n1Cc1ccccc1)OCO3
[1]
  Selectivity index: 7
[2]
  IC50: 100 µM
CEM-SS
  CC50: 1.1 µM
[3]
  EC50: > 1.1 µM
[4]
  IC50: 14 µM

## CCn1c(/C(O)=C/C(=O)C(=O)O)cc2cc3c(cc21)OCO3
[1]
  Selectivity index: 11
[2]
  IC50: 55 µM
CEM-SS
  CC50: 57 µM
[3]
  EC50: > 57 µM
[4]
  IC50: 5 µM

## CCn1cc(/C(O)=C/C(=O)C(=O)O)c2ccccc21
[1]
  Selectivity index: 31
[5]
  selectivity ratio: 12
[2]
  IC50: 93 µM
CEM-SS
  CC50: 108 µM
[3]
  EC50: 9 µM
[4]
  IC50: 3 µM

## O=C(O)C(=O)/C=C(\O)c1cn(Cc2ccccc2)c2ccccc12
[1]
  Selectivity index: 12
[2]
  IC50: 12 µM
[4]
  IC50: 1 µM

## Cn1cc(/C(O)=C/C(=O)C(=O)O)c2cc3c(cc21)OCO3
[1]
  Selectivity index: 33
[2]
  IC50: 100 µM
CEM-SS
  CC50: 108 µM
[3]
  EC50: > 108 µM
[4]
  IC50: 3 µM

## O=C(O)C(=O)/C=C(\O)c1cc2ccccc2n1Cc1ccccc1
[1]
  Selectivity index: 20
[2]
  IC50: 20 µM
[4]
  IC50: 1 µM

## CCn1c(/C(O)=C/C(=O)C(=O)O)cc2ccccc21
[1]
  Selectivity index: 10
[2]
  IC50: 16 µM
CEM-SS
  CC50: 110 µM
[3]
  EC50: > 110 µM
[4]
  IC50: 1.6 µM

## COC(=O)C(=O)CC(=O)c1cc2cc3c(cc2n1C)OCO3
[1]
  Selectivity index: 2
[2]
  IC50: 100 µM
CEM-SS
  CC50: > 200 µM
[3]
  EC50: > 200 µM
[4]
  IC50: 50 µM

## CCn1cc(C(=O)CC(=O)C(=O)OC)c2ccccc21
[1]
  Selectivity index: > 3.8
[5]
  selectivity ratio: > 10.5
[2]
  IC50: > 100 µM
CEM-SS
  CC50: > 200 µM
[3]
  EC50: 19 µM
[4]
  IC50: 26 µM

## CCn1c(C(=O)CC(=O)C(=O)OC)cc2ccccc21
CEM-SS
  CC50: 60 µM
[3]
  EC50: > 60 µM

## Cn1c(/C(O)=C/C(=O)C(=O)O)cc2cc3c(cc21)OCO3
[1]
  Selectivity index: 5
[2]
  IC50: 11 µM
CEM-SS
  CC50: > 200 µM
[3]
  EC50: > 200 µM
[4]
  IC50: 2 µM

## COC(=O)C(=O)CC(=O)c1cc2ccccc2n1C
[1]
  Selectivity index: 2
[2]
  IC50: 100 µM
CEM-SS
  CC50: 106 µM
[3]
  EC50: > 106 µM
[4]
  IC50: 45 µM

## Cn1c(/C(O)=C/C(=O)C(=O)O)cc2ccccc21
[1]
  Selectivity index: 8
[2]
  IC50: 50 µM
CEM-SS
  CC50: 81 µM
[3]
  EC50: > 81 µM
[4]
  IC50: 6 µM

## Cn1cc(/C(O)=C/C(=O)C(=O)O)c2ccccc21
[1]
  Selectivity index: 50
[5]
  selectivity ratio: > 5.4
[2]
  IC50: 100 µM
CEM-SS
  CC50: > 200 µM
[3]
  EC50: 37 µM
[4]
  IC50: 2 µM
